Measurements from ChEMBL document CHEMBL1828608, “A chrysin analog exhibited strong inhibitory activities against both PGE2 and NO production” (Eur J Med Chem, 2011).

Experiments:
[1] = Cytotoxicity against mouse RAW264.7 cells assessed as reduction in cell viability at 10 uM after 24 hrs by MTT assay
[2] = molecular target: T1, Prostaglandin G/H synthase 2 (Mus musculus) (UniProt Q05769); assay: Inhibition of COX2-mediated PGE2 production in LPS-induced mouse RAW264.7 cells at 10 uM after 24 hrs by ELISA; format: cell-based
T1 sequence (whole entry): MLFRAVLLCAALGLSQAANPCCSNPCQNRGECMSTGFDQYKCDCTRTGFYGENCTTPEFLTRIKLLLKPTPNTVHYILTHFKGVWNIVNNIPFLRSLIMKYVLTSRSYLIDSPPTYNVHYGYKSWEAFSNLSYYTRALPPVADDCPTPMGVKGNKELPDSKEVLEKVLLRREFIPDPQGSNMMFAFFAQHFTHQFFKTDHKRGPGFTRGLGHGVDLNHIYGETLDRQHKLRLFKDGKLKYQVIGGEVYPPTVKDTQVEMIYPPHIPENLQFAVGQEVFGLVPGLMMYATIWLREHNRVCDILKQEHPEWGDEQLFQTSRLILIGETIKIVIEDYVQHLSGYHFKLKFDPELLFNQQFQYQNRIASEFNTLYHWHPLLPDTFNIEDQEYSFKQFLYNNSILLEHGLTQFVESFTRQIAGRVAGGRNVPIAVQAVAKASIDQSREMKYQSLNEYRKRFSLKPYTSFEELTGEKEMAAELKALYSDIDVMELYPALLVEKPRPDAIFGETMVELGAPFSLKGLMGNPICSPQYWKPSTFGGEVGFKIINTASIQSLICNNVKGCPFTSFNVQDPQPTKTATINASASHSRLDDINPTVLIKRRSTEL
How it was run: (§1)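 RAW 264.7 cells in DMEM with 10% FBS and 1% antibiotics at 37 °C, 5% CO₂, plated at 2 × 10⁵ cells/well and pre-incubated 2 h. Compound and LPS were then added together for 24 h. Medium readouts: for NO, nitrite by Griess reagent at OD 550 nm; for PGE₂, commercial ELISA.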

[3] = molecular target: T2, Nitric oxide synthase, inducible (Mus musculus) (UniProt P29477); assay: Inhibition of iNOS-mediated NO production in LPS-induced mouse RAW264.7 cells at 10 uM after 24 hrs by griess method; format: cell-based
T2 sequence (whole entry): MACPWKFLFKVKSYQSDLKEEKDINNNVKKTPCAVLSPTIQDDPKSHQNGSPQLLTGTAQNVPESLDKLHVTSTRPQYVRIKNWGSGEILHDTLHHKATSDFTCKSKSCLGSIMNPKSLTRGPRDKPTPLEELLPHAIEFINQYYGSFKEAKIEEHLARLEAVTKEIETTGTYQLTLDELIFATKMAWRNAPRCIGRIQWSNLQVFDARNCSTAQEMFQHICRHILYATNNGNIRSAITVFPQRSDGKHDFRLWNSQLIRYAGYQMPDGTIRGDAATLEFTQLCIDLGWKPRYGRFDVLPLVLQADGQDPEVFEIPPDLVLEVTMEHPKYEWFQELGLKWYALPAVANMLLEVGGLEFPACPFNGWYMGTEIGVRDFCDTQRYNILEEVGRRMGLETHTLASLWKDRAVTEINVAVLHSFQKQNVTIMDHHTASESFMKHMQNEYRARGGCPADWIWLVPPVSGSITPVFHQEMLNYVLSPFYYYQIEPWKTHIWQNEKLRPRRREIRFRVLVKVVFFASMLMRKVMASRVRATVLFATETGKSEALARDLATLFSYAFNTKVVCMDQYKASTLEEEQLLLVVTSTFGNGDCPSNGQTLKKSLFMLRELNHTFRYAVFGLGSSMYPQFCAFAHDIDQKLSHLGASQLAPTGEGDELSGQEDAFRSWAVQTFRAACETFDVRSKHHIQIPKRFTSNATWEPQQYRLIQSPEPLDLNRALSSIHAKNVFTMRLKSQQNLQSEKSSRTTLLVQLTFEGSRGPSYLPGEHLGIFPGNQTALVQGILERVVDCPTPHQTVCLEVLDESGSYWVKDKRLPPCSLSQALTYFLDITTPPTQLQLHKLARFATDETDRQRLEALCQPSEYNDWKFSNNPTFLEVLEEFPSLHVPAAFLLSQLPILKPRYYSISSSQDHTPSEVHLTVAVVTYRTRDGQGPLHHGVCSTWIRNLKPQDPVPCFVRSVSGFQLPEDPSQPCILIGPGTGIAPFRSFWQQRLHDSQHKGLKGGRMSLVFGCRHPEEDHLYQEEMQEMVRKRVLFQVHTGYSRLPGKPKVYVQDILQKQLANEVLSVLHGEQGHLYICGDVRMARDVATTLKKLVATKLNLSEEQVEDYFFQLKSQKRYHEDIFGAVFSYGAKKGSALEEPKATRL
How it was run: as §1

## O=c1cc(-c2ccccc2)oc2c(-c3ccsc3)c(O)cc(O)c12
[1]
  reduction in viability at 24 h, 10 µM: < 10%
[2]
  inhibition: 31.4%
[3]
  inhibition: 7.6%

## O=c1cc(-c2ccccc2)oc2cc(O)cc(O)c12
[2]
  inhibition: 74%
[3]
  inhibition: 8.9%

## O=c1cc(-c2ccccc2)oc2c(-c3ccoc3)c(O)cc(O)c12
[1]
  reduction in viability at 24 h, 10 µM: < 10%
[2]
  inhibition: 26.7%
[3]
  inhibition: 8.3%

## O=c1cc(-c2ccccc2)oc2c(-c3cccnc3)c(O)cc(O)c12
[1]
  reduction in viability at 24 h, 10 µM: < 10%
[2]
  inhibition: 48.1%
[3]
  inhibition: 16.7%

## O=c1cc(-c2ccccc2)oc2c(-c3ccncc3)c(O)cc(O)c12
[1]
  reduction in viability at 24 h, 10 µM: < 10%
[2]
  inhibition: 92.4%
[3]
  inhibition: 29.1%

## Cc1c(O)cc(O)c2c(=O)cc(-c3ccccc3)oc12
[1]
  reduction in viability at 24 h, 10 µM: < 10%
[2]
  inhibition: 44.3%
[3]
  inhibition: 3.7%
